How the values were obtained:
Cholinesterase = Cholinesterase (Homo sapiens, UniProt P06276); experiment: Inhibition of human serum BuChE using butyrylthiocholine iodide as substrate preincubated for 20 mins prior to substrate addition by Ellman's method
In short: (§1)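 Ellman method with acetylthiocholine iodide (AChE) or butyrylthiocholine iodide (BuChE) as substrate. Enzyme and inhibitor preincubated 20 min at 37 °C before substrate addition. Blanks without enzyme corrected for non-enzymatic hydrolysis. Five inhibitor concentrations giving 20-80% inhibition. IC50 from linear regression of % inhibition vs log final concentration. Mean of two or three independent measurements, each in triplicate.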

Acetylcholinesterase = Acetylcholinesterase (Homo sapiens, UniProt P22303); experiment: Inhibition of human recombinant AChE using acetylthiocholine iodide as substrate preincubated for 20 mins prior to substrate addition by Ellman's method; settings: read-out: IC50; in short: as §1
Chain of Acetylcholinesterase (P22303 whole entry): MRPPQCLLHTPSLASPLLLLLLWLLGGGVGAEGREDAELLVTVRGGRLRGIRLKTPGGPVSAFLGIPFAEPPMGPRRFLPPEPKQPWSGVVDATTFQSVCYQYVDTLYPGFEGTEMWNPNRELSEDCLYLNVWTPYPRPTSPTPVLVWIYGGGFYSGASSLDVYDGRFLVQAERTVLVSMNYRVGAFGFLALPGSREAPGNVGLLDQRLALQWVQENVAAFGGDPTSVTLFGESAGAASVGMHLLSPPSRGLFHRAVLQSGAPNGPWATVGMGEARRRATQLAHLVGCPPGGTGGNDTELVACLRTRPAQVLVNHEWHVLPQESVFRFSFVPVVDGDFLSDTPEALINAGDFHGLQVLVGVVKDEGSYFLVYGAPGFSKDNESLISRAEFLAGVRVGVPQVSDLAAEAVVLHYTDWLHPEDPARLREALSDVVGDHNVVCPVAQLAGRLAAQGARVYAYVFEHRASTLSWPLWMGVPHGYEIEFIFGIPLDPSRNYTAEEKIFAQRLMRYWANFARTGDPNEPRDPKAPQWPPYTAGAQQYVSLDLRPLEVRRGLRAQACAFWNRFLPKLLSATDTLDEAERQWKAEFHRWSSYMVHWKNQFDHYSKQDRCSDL

[1] = Induction of amyloid beta (25 to 35) fibril formation at 10 uM incubated up to 6 hrs by UV-Vis spectrophotometry
In short: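 Aβ25-35, sonicated 1 min, was mixed in 10 mM phosphate buffer (pH 7.2) with compound added in MeOH, on ice. Polymerization was followed by UV-visible spectroscopy at 190–380 nm over 0–6 h. Compound-alone spectra were subtracted, and peptide-alone and curcumin controls were run in parallel. IC50 (0.1–50 range) came from a sigmoidal least-squares fit. At least three independent runs.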

Cannabinoid receptor 1 [2] = molecular target: T1, Cannabinoid receptor 1 (Homo sapiens, UniProt P21554); experiment: Displacement of [3H]CP-55940 from human recombinant CB1 receptor expressed in HEK293 cells after 90 mins; assay type: cell-based
T1 sequence (P21554 whole entry): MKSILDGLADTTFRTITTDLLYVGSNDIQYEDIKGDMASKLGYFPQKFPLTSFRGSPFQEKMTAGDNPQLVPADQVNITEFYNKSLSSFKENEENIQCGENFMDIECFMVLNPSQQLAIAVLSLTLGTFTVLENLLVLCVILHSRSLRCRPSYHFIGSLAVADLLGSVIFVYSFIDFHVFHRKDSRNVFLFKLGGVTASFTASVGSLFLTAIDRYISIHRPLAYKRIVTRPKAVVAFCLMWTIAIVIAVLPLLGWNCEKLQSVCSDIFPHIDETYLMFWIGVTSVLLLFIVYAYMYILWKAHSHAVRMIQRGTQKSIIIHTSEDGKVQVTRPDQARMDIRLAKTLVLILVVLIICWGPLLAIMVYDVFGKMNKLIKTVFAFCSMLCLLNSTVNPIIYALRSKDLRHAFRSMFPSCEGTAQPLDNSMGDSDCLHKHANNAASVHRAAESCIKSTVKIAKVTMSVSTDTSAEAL
In short: (§2)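 Membranes from HEK-293 cells stably expressing human recombinant CB1 (Bmax 2.5 pmol/mg) or CB2 (Bmax 4.7 pmol/mg). Incubated with [3H]-CP-55,940 (CB1 0.14 nM, Kd 0.18 nM; CB2 0.084 nM, Kd 0.31 nM) and increasing compound concentrations for 90 min at 30 °C. Non-specific binding defined with 10 […] 55212-2. IC50 by non-linear regression, converted to Ki by Cheng-Prusoff. Means of at least n = 3.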

Cannabinoid receptor 1 [3] = molecular target: T1, Cannabinoid receptor 1; experiment: Displacement of [3H]CP-55940 from human recombinant CB1 receptor expressed in HEK293 cells at 10 uM after 90 mins; assay type: cell-based
In short: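 Membranes from HEK-293 cells stably expressing human recombinant CB1 or CB2 were incubated with [³H]-CP-55,940 (0.14 nM for CB1; 0.084 nM for CB2) plus test compound for 90 min at 30 °C. Non-specific binding was defined with WIN 55212-2. Percent displacement of bound radioligand at the maximum tested concentration is reported. At least n = 3 experiments.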

Cannabinoid receptor 2 [4] = molecular target: T2, Cannabinoid receptor 2 (Homo sapiens, UniProt P34972); experiment: Displacement of [3H]CP-55940 from human recombinant CB2 receptor expressed in HEK293 cells after 90 mins; assay type: cell-based; in short: as §2
T2 sequence (P34972 whole entry): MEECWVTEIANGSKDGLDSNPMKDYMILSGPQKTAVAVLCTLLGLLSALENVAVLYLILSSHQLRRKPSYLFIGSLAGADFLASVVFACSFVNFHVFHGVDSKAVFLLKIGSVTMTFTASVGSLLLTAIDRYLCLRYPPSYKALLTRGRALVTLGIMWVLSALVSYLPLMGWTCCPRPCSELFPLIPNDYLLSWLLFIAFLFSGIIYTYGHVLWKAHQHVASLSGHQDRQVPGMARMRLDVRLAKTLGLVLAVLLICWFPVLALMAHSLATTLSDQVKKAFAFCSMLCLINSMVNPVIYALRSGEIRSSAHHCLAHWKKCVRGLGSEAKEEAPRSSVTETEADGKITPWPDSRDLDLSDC

Cannabinoid receptor 2 [5] = molecular target: T2, Cannabinoid receptor 2; experiment: Displacement of [3H]CP-55940 from human recombinant CB2 receptor expressed in HEK293 cells at 10 uM after 90 mins; assay type: cell-based

Chain of Cholinesterase (P06276 whole entry): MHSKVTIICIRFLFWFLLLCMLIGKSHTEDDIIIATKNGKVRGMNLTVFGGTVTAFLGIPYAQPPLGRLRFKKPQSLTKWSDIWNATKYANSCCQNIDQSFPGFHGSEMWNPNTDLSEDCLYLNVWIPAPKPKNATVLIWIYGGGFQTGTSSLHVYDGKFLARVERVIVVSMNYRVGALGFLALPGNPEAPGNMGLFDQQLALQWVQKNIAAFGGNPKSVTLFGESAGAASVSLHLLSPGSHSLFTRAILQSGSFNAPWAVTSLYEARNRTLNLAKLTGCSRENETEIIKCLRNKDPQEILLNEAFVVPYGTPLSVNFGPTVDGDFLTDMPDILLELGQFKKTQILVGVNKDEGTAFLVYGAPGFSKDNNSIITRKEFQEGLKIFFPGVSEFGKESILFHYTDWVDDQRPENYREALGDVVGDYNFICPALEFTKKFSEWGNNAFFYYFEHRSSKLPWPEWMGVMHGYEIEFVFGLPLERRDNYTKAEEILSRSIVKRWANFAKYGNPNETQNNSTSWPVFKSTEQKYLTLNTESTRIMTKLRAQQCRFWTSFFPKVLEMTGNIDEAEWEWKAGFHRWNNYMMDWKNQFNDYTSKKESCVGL

Structure (SMILES): CN(CCCCCCCOc1ccc(-c2oc3ccccc3c2C(=O)c2c3ccccc3cc3ccccc23)cc1)Cc1ccccc1
- IC50 (Cholinesterase): 81.2 µM
- IC50 (Acetylcholinesterase): 67.7 µM
- Activity [1]: Toxic
- EC50 (Cannabinoid receptor 1 [2]): > 10 µM
- Ki (Cannabinoid receptor 1 [2]): > 10 µM
- Activity (Cannabinoid receptor 1 [3]): 30.3%
- EC50 (Cannabinoid receptor 2 [4]): > 10 µM
- Ki (Cannabinoid receptor 2 [4]): > 10 µM
- Activity (Cannabinoid receptor 2 [5]): 9.87%
